In brackets after ≈: the same amount, converted by molar mass.

Holding throughout (assay type): functional
For experiment [1], the system named is Escherichia coli. Kind of experiment: Antibacterial activity against Escherichia coli ATCC 35218 by microbroth dilution technique. An outline of the steps:
(§1)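 Read-out was the minimum inhibitory concentration (MIC), found by broth microdilution.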
For orientation: In broth dilution the organism is exposed to a series of concentrations in liquid medium.

The subject of experiment [2] is Escherichia coli. The experiment can be described thus: Antibacterial activity against Escherichia coli ATCC 25922 by microbroth dilution technique. A digest of the protocol: as §1
Experiment [3] concerns Staphylococcus aureus. Kind of experiment: Antibacterial activity against Staphylococcus aureus ATCC 25923 by microbroth dilution technique. An outline of the steps:
as §1

The subject of experiment [4] is Staphylococcus aureus. Kind of experiment: Antibacterial activity against methicillin-susceptible Staphylococcus aureus ATCC 29213 by microbroth dilution technique. An outline of the steps: as §1
The test system of experiment [5] is Staphylococcus epidermidis. The experiment can be described thus: Antibacterial activity against Staphylococcus epidermidis ATCC 12228 by microbroth dilution technique. An outline of the steps:
as §1

Experiment [6] concerns Staphylococcus aureus. The experiment can be described thus: Antibacterial activity against methicillin-resistant Staphylococcus aureus ATCC 43300 by microbroth dilution technique.

As a reminder, the MIC is the lowest concentration that inhibits growth of the organism. As to `CCCC[C@H](CN(O)C=O)C(=O)N1CC=C[C@H]1C(=O)Nc1ccccn1`, the MIC in experiment [1] was 32 µg/mL (≈ 88.8 µM); in experiment [2], over 64 µg/mL; in experiment [3], 0.125 µg/mL (≈ 0.347 µM); in experiment [4], 1 µg/mL (≈ 2.77 µM); in experiment [5] it was 0.5 µg/mL (≈ 1.39 µM); in experiment [6] it was 0.125 µg/mL (≈ 0.347 µM).
Take `CCCC[C@H](CN(O)C=O)C(=O)N1CC=C[C@H]1C(=O)Nc1ccc(F)cn1`: the minimum inhibitory concentration (MIC) in experiment [1] was 64 µg/mL (≈ 169 µM); in experiment [2], over 64 µg/mL; in experiment [3] it was 0.5 µg/mL (≈ 1.32 µM); in experiment [4], 1 µg/mL (≈ 2.64 µM); in experiment [5], 0.5 µg/mL (≈ 1.32 µM); in experiment [6] it was 0.25 µg/mL (≈ 0.661 µM).
As to `CCCC[C@H](CN(O)C=O)C(=O)N1CC=C[C@H]1C(=O)Nc1ccc(F)c[n+]1[O-]`, the minimal inhibitory concentration (MIC) is 64 µg/mL (≈ 162 µM) in experiment [1]; over 64 µg/mL in experiment [2]; 0.5 µg/mL (≈ 1.27 µM) in experiment [3]; 1 µg/mL (≈ 2.54 µM) in experiment [4]; 1 µg/mL (≈ 2.54 µM) in experiment [5]; 0.5 µg/mL (≈ 1.27 µM) in experiment [6].
Regarding `CCCC[C@H](CN(O)C=O)C(=O)N1CC=C[C@H]1C(=O)Nc1ncc(C)s1`, the minimum inhibitory concentration (MIC) turned out to be 16 µg/mL (≈ 42.1 µM) in experiment [1]; 32 µg/mL (≈ 84.1 µM) in experiment [2]; 0.0625 µg/mL (≈ 0.164 µM) in experiment [3]; 0.25 µg/mL (≈ 0.657 µM) in experiment [4]; 0.25 µg/mL (≈ 0.657 µM) in experiment [5]; 0.125 µg/mL (≈ 0.329 µM) in experiment [6].
In the case of `CCCC[C@H](CN(O)C=O)C(=O)N1CC=C[C@H]1C(=O)N1CCOCC1`, the MIC is over 64 µg/mL in experiment [1]; over 64 µg/mL in experiment [2]; over 64 µg/mL in experiment [3]; over 64 µg/mL in experiment [4]; over 64 µg/mL in experiment [5]; 32 µg/mL (≈ 90.5 µM) in experiment [6].
Regarding `CCCC[C@H](CN(O)C=O)C(=O)N1CC=C[C@H]1C(=O)NC1CC1`, the MIC in experiment [1] came out at 32 µg/mL (≈ 99 µM); in experiment [2] it was 64 µg/mL (≈ 198 µM); in experiment [3], 64 µg/mL (≈ 198 µM); in experiment [4] it was 32 µg/mL (≈ 99 µM); in experiment [5], 4 µg/mL (≈ 12.4 µM); in experiment [6] it was 2 µg/mL (≈ 6.18 µM).
On to `CCCC[C@H](CN(O)C=O)C(=O)N1CC=C[C@H]1C(=O)Nc1ccc(Cl)cc1`, for which the minimal inhibitory concentration (MIC) in experiment [1] was over 64 µg/mL; in experiment [2] it was over 64 µg/mL; in experiment [3] it was 8 µg/mL (≈ 20.3 µM); in experiment [4], 2 µg/mL (≈ 5.08 µM); in experiment [5] it was 4 µg/mL (≈ 10.2 µM); in experiment [6], 1 µg/mL (≈ 2.54 µM).
With `CCCC[C@H](CN(O)C=O)C(=O)N1CC=C[C@H]1C(=O)Nc1ccccc1Br`, the minimum inhibitory concentration (MIC) in experiment [1] was over 64 µg/mL; in experiment [2], over 64 µg/mL; in experiment [3], 32 µg/mL (≈ 73 µM); in experiment [4], 4 µg/mL (≈ 9.13 µM); in experiment [5] it was 8 µg/mL (≈ 18.3 µM); in experiment [6] it was 1 µg/mL (≈ 2.28 µM).
As for `CCCC[C@H](CN(O)C=O)C(=O)N1CC=C[C@H]1C(=O)Nc1cccc(Br)c1`, the minimal inhibitory concentration (MIC) in experiment [1] was determined as 16 µg/mL (≈ 36.5 µM); in experiment [2] it was 64 µg/mL (≈ 146 µM); in experiment [3], 8 µg/mL (≈ 18.3 µM); in experiment [4], 1 µg/mL (≈ 2.28 µM); in experiment [5], 1 µg/mL (≈ 2.28 µM); in experiment [6], 0.125 µg/mL (≈ 0.285 µM).
Turning to `CCCC[C@H](CN(O)C=O)C(=O)N1CC=C[C@H]1C(=O)Nc1ccc(Br)cc1`, the minimum inhibitory concentration (MIC) is over 64 µg/mL in experiment [1]; over 64 µg/mL in experiment [2]; 4 µg/mL (≈ 9.13 µM) in experiment [3]; 1 µg/mL (≈ 2.28 µM) in experiment [4]; 2 µg/mL (≈ 4.56 µM) in experiment [5]; 0.5 µg/mL (≈ 1.14 µM) in experiment [6].
With `CCCC[C@H](CN(O)C=O)C(=O)N1CC=C[C@H]1C(=O)Nc1ccccc1Cl`, the MIC is 64 µg/mL (≈ 162 µM) in experiment [1]; over 64 µg/mL in experiment [2]; 0.5 µg/mL (≈ 1.27 µM) in experiment [3]; 2 µg/mL (≈ 5.08 µM) in experiment [4]; 1 µg/mL (≈ 2.54 µM) in experiment [5]; 0.25 µg/mL (≈ 0.635 µM) in experiment [6].
With `CCCC[C@H](CN(O)C=O)C(=O)N1CC=C[C@H]1C(=O)Nc1ccc(F)cc1`, the MIC in experiment [1] was 64 µg/mL (≈ 170 µM); in experiment [2], over 64 µg/mL; in experiment [3] it was 2 µg/mL (≈ 5.3 µM); in experiment [4], 2 µg/mL (≈ 5.3 µM); in experiment [5], 4 µg/mL (≈ 10.6 µM); in experiment [6] it was 1 µg/mL (≈ 2.65 µM).
Take `CCCC[C@H](CN(O)C=O)C(=O)N1CC=C[C@H]1C(=O)Nc1ccc([N+](=O)[O-])cc1`: the MIC in experiment [1] is 32 µg/mL (≈ 79.1 µM); in experiment [2] it was over 64 µg/mL; in experiment [3] it was 0.5 µg/mL (≈ 1.24 µM); in experiment [4], 2 µg/mL (≈ 4.95 µM); in experiment [5], 0.5 µg/mL (≈ 1.24 µM); in experiment [6] it was 0.5 µg/mL (≈ 1.24 µM).
For the molecule `CCCC[C@H](CN(O)C=O)C(=O)N1CC=C[C@H]1C(=O)Nc1ccc(OC)cc1`, the minimum inhibitory concentration (MIC) in experiment [1] is over 64 µg/mL; in experiment [2], over 64 µg/mL; in experiment [3] it was 0.5 µg/mL (≈ 1.28 µM); in experiment [4], 2 µg/mL (≈ 5.14 µM); in experiment [5], 2 µg/mL (≈ 5.14 µM); in experiment [6], 1 µg/mL (≈ 2.57 µM).
As to `CCCC[C@H](CN(O)C=O)C(=O)N1CC=C[C@H]1C(=O)Nc1nnc(C(F)(F)F)s1`, the minimal inhibitory concentration (MIC) in experiment [1] is over 64 µg/mL; in experiment [2] it was over 64 µg/mL; in experiment [3], 32 µg/mL (≈ 73.5 µM); in experiment [4] it was 16 µg/mL (≈ 36.7 µM); in experiment [5] it was 16 µg/mL (≈ 36.7 µM); in experiment [6] it was 8 µg/mL (≈ 18.4 µM).
In the case of `CCCC[C@H](CN(O)C=O)C(=O)N1CC=C[C@H]1C(=O)N[C@@H](C)c1ccccc1`, the MIC in experiment [1] is over 64 µg/mL; in experiment [2], over 64 µg/mL; in experiment [3], 4 µg/mL (≈ 10.3 µM); in experiment [4] it was 16 µg/mL (≈ 41.3 µM); in experiment [5], 8 µg/mL (≈ 20.6 µM); in experiment [6], 8 µg/mL (≈ 20.6 µM).
As for `CCCC[C@H](CN(O)C=O)C(=O)N1CC=C[C@H]1C(=O)N[C@H](C)c1ccccc1`, the MIC is over 64 µg/mL in experiment [1]; over 64 µg/mL in experiment [2]; 4 µg/mL (≈ 10.3 µM) in experiment [3]; 16 µg/mL (≈ 41.3 µM) in experiment [4]; 4 µg/mL (≈ 10.3 µM) in experiment [5]; 2 µg/mL (≈ 5.16 µM) in experiment [6].
`CCCC[C@H](CN(O)C=O)C(=O)N1CC=C[C@H]1C(=O)Nc1ccccc1`: the MIC in experiment [1] is 64 µg/mL (≈ 178 µM); in experiment [2], over 64 µg/mL; in experiment [3] it was 4 µg/mL (≈ 11.1 µM); in experiment [4], 8 µg/mL (≈ 22.3 µM); in experiment [5], 2 µg/mL (≈ 5.56 µM); in experiment [6], 1 µg/mL (≈ 2.78 µM).
Regarding `CCCC[C@H](CN(O)C=O)C(=O)N1CCC[C@H]1C(=O)Nc1ccc(F)c[n+]1[O-]`, the minimal inhibitory concentration (MIC) in experiment [1] amounted to 64 µg/mL (≈ 161 µM); in experiment [2] it was 64 µg/mL (≈ 161 µM); in experiment [3], 0.25 µg/mL (≈ 0.631 µM); in experiment [4], 1 µg/mL (≈ 2.52 µM); in experiment [5], 0.5 µg/mL (≈ 1.26 µM); in experiment [6], 0.5 µg/mL (≈ 1.26 µM).
As for `O=C(O)c1cn(C2CC2)c2cc(N3CCNCC3)c(F)cc2c1=O` [CIPROFLOXACIN], the MIC in experiment [1] is under 0.0312 µg/mL; in experiment [2] it was under 0.0312 µg/mL; in experiment [3] it was 0.5 µg/mL (≈ 1.51 µM); in experiment [4] it was 0.5 µg/mL (≈ 1.51 µM); in experiment [5] it was 0.25 µg/mL (≈ 0.754 µM); in experiment [6], 1 µg/mL (≈ 3.02 µM).
Take `CC(=O)NC[C@H]1CN(c2ccc(N3CCOCC3)c(F)c2)C(=O)O1` [LINEZOLID]: the MIC is over 64 µg/mL in experiment [1], over 64 µg/mL in experiment [2] and 0.5 µg/mL (≈ 1.48 µM) in experiment [5].
For `CC1(C)S[C@@H]2[C@H](NC(=O)Cc3ccccc3)C(=O)N2[C@H]1C(=O)O` [PENICILLIN G], the minimum inhibitory concentration (MIC) was over 64 µg/mL in experiment [1]; over 64 µg/mL in experiment [2]; 0.0625 µg/mL (≈ 0.187 µM) in experiment [3]; 1 µg/mL (≈ 2.99 µM) in experiment [4]; 2 µg/mL (≈ 5.98 µM) in experiment [5]; 64 µg/mL (≈ 191 µM) in experiment [6].
For the molecule `CN[C@H](CC(C)C)C(=O)N[C@H]1C(=O)N[C@@H](CC(N)=O)C(=O)N[C@H]2C(=O)N[C@H]3C(=O)N[C@H](C(=O)N[C@H](C(=O)O)c4cc(O)cc(O)c4-c4cc3ccc4O)[C@H](O)c3ccc(c(Cl)c3)Oc3cc2cc(c3O[C@@H]2O[C@H](CO)[C@@H](O)[C@H](O)[C@H]2O[C@H]2C[C@](C)(N)[C@H](O)[C@H](C)O2)Oc2ccc(cc2Cl)[C@H]1O` [VANCOMYCIN], the MIC in experiment [1] and in experiment [2] was over 64 µg/mL in each case.
